What all share (type): ADME
Series [1] concerns the target T1, Solute carrier family 15 member 1 (Homo sapiens, UniProt P46059).
T1 sequence (P46059 whole entry): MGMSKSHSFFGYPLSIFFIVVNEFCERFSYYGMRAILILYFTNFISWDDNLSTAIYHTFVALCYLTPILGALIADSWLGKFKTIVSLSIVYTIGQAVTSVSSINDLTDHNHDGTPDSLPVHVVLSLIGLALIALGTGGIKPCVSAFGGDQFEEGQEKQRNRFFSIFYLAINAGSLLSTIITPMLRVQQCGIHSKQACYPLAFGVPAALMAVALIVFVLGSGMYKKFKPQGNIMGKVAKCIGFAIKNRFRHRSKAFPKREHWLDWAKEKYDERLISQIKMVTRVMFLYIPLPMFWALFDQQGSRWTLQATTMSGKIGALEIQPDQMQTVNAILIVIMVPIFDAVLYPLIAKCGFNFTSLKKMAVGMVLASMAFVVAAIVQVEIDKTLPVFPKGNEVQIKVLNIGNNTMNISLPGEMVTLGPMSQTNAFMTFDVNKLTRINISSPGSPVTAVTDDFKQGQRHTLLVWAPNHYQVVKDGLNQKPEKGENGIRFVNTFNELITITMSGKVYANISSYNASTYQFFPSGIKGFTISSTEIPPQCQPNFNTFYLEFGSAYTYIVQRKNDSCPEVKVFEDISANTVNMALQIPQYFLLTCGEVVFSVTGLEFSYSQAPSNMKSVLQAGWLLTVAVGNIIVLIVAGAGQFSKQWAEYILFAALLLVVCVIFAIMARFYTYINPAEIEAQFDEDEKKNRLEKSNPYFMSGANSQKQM
The series can be described thus: Drug uptake in Pichia pastoris GS115 expressing human recombinant PEPT1 at 5 uM after 30s by dual-channel liquid scintillation counting analysis in presence of valacyclovir relative to control. To be noted: 0.5 min. A digest of the protocol: (§1)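 [3H]GlySar 5.0 µM final, 30-s uptake at 24°C in 100 mM potassium phosphate pH 6.5, with or without a potential inhibitor at 10 mM. Cells are methanol-induced transformants. Values are vector-subtracted and expressed as percent of buffer control. Mean ± SE (n=3). ANOVA with Dunnett's test.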

Series [2] concerns the target T2, Solute carrier family 15 member 1 (Rattus norvegicus, UniProt P51574).
T2 sequence (P51574 whole entry): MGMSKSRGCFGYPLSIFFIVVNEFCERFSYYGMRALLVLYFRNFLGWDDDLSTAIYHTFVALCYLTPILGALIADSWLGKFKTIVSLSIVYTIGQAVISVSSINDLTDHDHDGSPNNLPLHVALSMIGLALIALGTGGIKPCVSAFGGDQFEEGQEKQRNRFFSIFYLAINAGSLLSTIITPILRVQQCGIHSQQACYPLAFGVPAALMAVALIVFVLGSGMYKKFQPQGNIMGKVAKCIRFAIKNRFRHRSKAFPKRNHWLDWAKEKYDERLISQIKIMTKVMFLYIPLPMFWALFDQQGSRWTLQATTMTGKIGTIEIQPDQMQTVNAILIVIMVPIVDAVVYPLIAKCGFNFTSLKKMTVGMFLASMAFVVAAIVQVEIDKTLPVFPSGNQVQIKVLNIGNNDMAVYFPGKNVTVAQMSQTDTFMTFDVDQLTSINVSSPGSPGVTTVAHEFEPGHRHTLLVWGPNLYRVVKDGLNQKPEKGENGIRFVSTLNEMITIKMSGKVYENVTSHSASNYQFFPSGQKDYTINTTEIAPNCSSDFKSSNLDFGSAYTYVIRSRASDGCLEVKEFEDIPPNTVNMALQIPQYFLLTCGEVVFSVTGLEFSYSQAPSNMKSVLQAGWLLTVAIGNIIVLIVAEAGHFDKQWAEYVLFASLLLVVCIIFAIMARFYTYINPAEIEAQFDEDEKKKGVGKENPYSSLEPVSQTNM
The series can be described thus: Drug uptake in Pichia pastoris GS115 expressing rat recombinant PEPT1 at 5 uM after 30s by dual-channel liquid scintillation counting analysis in presence of cephradine relative to control. To be noted: 0.5 min. A digest of the protocol:
(§2)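 Rat PEPT1 (pPIC3.5K-rPept1) in GS115 His+Mut+ transformant, methanol-induced 20-24 hr in BMMY at 30°C, washed into 100 mM potassium phosphate pH 6.5. [3H]GlySar final 5.0 µM with inhibitor at 10 mM, 30 sec at 24°C. Counts taken by liquid scintillation after 24 hr standing. Values are vector-subtracted and given as % of buffer control. Mean ± SE, n=3.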

Series [3] deals with T1, Solute carrier family 15 member 1. The series can be described thus: Drug uptake in Pichia pastoris GS115 expressing human recombinant PEPT1 at 5 uM after 30s by dual-channel liquid scintillation counting analysis in presence of cefazolin relative to control. To be noted: 0.5 min. A digest of the protocol:
as §1

Series [4] shares this target. Kind of series: Drug uptake in Pichia pastoris GS115 expressing human recombinant PEPT1 at 5 uM after 30s by dual-channel liquid scintillation counting analysis in presence of cephapirin relative to control. To be noted: 0.5 min. The essentials:
as §1

For series [5], the target named is T2, Solute carrier family 15 member 1. Kind of series: Drug uptake in Pichia pastoris GS115 expressing rat recombinant PEPT1 at 5 uM after 30s by dual-channel liquid scintillation counting analysis in presence of elacridar relative to control. The settings on record: 0.5 min. A digest of the protocol:
as §2

The target in series [6] is T3, PEPT1 (Homo sapiens, UniProt P46059).
T3 sequence (P46059 whole entry): T1 sequence (P46059 whole entry)
Kind of series: Drug uptake in Pichia pastoris GS115 expressing human recombinant PEPT1 at 5 uM after 30 mins by dual-channel liquid scintillation counting analysis relative to vector control. To be noted: read-out: FC. The essentials:
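5.0 µM radiolabelled substrate ([3H]GlySar or [14C]oseltamivir) is incubated 30 min at 24°C with induced transformants in 100 mM potassium phosphate pH 6.5. Cell-associated radioactivity is counted by scintillation after standing 24 h and normalised to OD600. Results are compared with pPIC3.5K vector-alone cells. Mean ± SE (n=6).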

Series [7] deals with T1, Solute carrier family 15 member 1. The series can be described thus: Activity at human recombinant PEPT1 expressed in Pichia pastoris GS115 assessed as non-saturable rate constant after 30s by dual-channel liquid scintillation counting analysis. The essentials: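 [3H]GlySar concentration series 0.005-10 mM, 30-s uptake at 24°C in 100 mM potassium phosphate pH 6.5. Cells come from His+Mut+ GS115 transformants induced 20-24 h in methanol medium. Uptake is normalised to OD600. Data are fitted to Michaelis-Menten plus a first-order nonsaturable term (Kd), weighting unity. Parameters are mean ± SE (n=9).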

The target of series [8] is T2, Solute carrier family 15 member 1. Kind of series: Drug uptake in Pichia pastoris GS115 expressing rat recombinant PEPT1 at 5 uM after 30s by dual-channel liquid scintillation counting analysis in presence of L-histidine relative to control. The settings on record: in vivo, 0.5 min. A digest of the protocol: as §1
Series [9] shares this target. Kind of series: Drug uptake in Pichia pastoris GS115 expressing rat recombinant PEPT1 at 5 uM after 30s by dual-channel liquid scintillation counting analysis in presence of GlyPro relative to control. To be noted: in vivo, 0.5 min. The essentials: as §1
The target is the same in series [10]. The series can be described thus: Drug uptake in Pichia pastoris GS115 expressing rat recombinant PEPT1 at 5 uM after 30s by dual-channel liquid scintillation counting analysis in presence of cefadroxil relative to control. To be noted: in vivo, 0.5 min. The essentials: as §1
In series [11] the target is T1, Solute carrier family 15 member 1. Kind of series: Drug uptake in Pichia pastoris GS115 expressing human recombinant PEPT1 at 5 uM after 30s by dual-channel liquid scintillation counting analysis in presence of cephradine relative to control. The settings on record: 0.5 min. A digest of the protocol:
as §1

For the compound `[3H]C(C(=O)O)N(C)C(=O)CN` (stereo unspecified), the Drug uptake in [1] is given as 3.5%; in series [2] it was 23.4%; in series [3], 81.1%; in series [4], 100%; in series [5], 119%; in series [8], 113%. In addition, the Drug uptake in series [9] is recorded as 0.6%; in [10], 23.1%; in [11], 23.2%. Besides, in series [6], the uptake ratio at 0.5 h, 5 µM is 30. The Kd in [7] turned out to be 2.21 uL/OD/min.

For the origin of these results see ChEMBL document CHEMBL3526053, “Species-dependent uptake of glycylsarcosine but not oseltamivir in Pichia pastoris expressing the rat, mouse, and human intestinal peptide transporter PEPT1” (Drug Metab Dispos, 2012).
